Experimental data from article PMC5684856 (Pharmacology Research & Perspectives, 2017).
“Also recorded” adds a separate entry of the source.

Key:
[1] = target: T1, human GPR119 (Homo sapiens, UniProt Q8TDV5); experiment: cAMP reporter assay in CHO-K1 cells expressing human GPR119; assay type: cell-based
T1 sequence (Q8TDV5 1-335): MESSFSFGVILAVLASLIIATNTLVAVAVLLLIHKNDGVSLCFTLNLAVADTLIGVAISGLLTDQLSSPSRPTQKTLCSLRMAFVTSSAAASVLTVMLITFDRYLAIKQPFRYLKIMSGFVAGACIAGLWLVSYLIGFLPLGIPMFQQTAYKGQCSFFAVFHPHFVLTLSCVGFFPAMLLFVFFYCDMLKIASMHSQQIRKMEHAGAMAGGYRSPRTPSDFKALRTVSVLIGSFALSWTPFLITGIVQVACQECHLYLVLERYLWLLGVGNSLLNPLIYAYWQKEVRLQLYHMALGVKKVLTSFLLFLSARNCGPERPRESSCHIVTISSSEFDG
Procedure, shortened: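 CHO-K1 cells stably expressing human GPR119 were co-transfected with a Cre-luciferase reporter and a renilla luciferase control. Cells were incubated with test compound for 4 h, then lysed. Firefly and renilla luciferase activities were measured in duplicate by dual-luciferase chemiluminescence. AR231453 served as the control agonist.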

[2] = target: T2, human GPR120/FFAR4 (Homo sapiens, UniProt Q5NUL3); experiment: Intracellular calcium assay; assay type: cell-based
T2 sequence (Q5NUL3 1-361): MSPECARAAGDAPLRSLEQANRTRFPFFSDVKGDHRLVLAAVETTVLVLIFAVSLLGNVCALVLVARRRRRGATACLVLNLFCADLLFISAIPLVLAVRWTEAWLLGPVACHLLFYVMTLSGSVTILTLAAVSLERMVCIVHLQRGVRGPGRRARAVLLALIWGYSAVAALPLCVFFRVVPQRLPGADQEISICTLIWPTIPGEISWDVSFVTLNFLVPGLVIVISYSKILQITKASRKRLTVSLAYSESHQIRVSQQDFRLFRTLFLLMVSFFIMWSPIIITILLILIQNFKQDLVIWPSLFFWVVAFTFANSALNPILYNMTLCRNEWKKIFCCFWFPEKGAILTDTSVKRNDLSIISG
Procedure, shortened: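 CHO-DXB11 cells were stably transfected with human GPR120/FFAR4 and grown in Ham's F-12 with 10% heat-inactivated FBS. Intracellular Ca2+ changes were measured in duplicate with a FLIPR calcium kit on a fluorescence imaging plate reader. Alpha-linolenic acid served as the control agonist.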

[3] = target: mouse GPR40/FFAR1 (Mus musculus, UniProt Q76JU9); experiment: Intracellular calcium assay; assay type: cell-based
mouse GPR40/FFAR1, sequence (Q76JU9 whole entry): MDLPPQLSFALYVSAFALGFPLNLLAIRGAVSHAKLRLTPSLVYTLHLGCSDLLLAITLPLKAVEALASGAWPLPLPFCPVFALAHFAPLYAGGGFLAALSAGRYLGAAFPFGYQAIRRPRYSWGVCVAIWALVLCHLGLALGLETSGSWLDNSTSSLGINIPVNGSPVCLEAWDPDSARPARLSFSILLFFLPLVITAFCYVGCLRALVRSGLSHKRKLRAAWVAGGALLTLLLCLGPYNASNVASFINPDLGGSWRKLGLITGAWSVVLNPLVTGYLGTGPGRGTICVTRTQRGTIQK
Procedure, shortened: (§1)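 CHO-DXB11 cells stably expressing human, mouse or rat GPR40/FFAR1 were grown in Ham's F-12 with 10% heat-inactivated FBS and penicillin/streptomycin in 96-well plates. Test compounds were dissolved in DMSO. Ca2+ increases were measured in duplicate (FLIPR kit, fluorescence imaging reader) and expressed as % of fasiglifam Emax. EC50 was obtained by sigmoidal curve fit; means ± SD of 6 assays.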

[4] = target: rat GPR40/FFAR1 (Rattus norvegicus, UniProt Q8K3T4); experiment: Intracellular calcium assay; assay type: cell-based
rat GPR40/FFAR1, sequence (Q8K3T4 whole entry): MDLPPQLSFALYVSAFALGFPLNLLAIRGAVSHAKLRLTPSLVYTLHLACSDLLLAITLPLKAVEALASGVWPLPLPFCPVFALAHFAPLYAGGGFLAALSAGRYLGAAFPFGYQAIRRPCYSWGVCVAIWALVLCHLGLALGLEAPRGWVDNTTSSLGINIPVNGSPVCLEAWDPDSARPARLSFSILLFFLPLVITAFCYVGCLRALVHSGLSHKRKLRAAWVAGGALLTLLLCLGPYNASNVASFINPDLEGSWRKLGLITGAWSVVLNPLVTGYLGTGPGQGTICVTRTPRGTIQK
Procedure, shortened: as §1

[5] = test system: rat primary islets; experiment: Glucose-dependent insulin secretion in rat islets; assay type: cell-based, Sprague-Dawley rats; conditions: 1 h
[6] = test system: Goto-Kakizaki (GK) rats; experiment: Chronic 5-week treatment in Goto-Kakizaki rats; assay type: in vivo, rat
[7] = test system: mouse insulinoma MIN6 cells; experiment: Caspase 3/7 activity in MIN6 cells; assay type: cell-based; conditions: 72-h exposure
Procedure, shortened: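 MIN6 mouse insulinoma cells were grown in DMEM with 10% heat-inactivated FBS, penicillin/streptomycin and 0.0005% 2-mercaptoethanol. Cells were exposed to test compound or palmitic acid for 72 h in 10% FBS plus 0.5% BSA. Caspase-3/7 activity was read with a homogeneous fluorogenic caspase-3/7 kit. Triplicate determinations; means + SD.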

[8] = test system: Sprague-Dawley rats; experiment: Effects on fasting glucose levels in Sprague-Dawley rats; assay type: in vivo, rat; conditions: fasted Sprague-Dawley rats
[9] = test system: Goto-Kakizaki (GK) rats; experiment: Oral glucose tolerance test in Goto-Kakizaki rats; assay type: in vivo, rat
Procedure, shortened: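 Male GK rats, 9–10 weeks old, were fasted overnight and grouped (n = 9–10) by fasting glucose and body weight. Vehicle or test compound was given orally, followed by oral glucose 1 g kg−1 60 min later. Blood was taken pre-dose, at −5 min, and at 5–180 min after glucose. Plasma glucose AUC covered −5 to 180 min and insulin AUC −5 to 60 min. Dunnett's test; means + SEM.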

[10] = target: human GPR40/FFAR1 (Homo sapiens, UniProt O14842); experiment: Intracellular calcium assay; assay type: cell-based
human GPR40/FFAR1, sequence (O14842 whole entry): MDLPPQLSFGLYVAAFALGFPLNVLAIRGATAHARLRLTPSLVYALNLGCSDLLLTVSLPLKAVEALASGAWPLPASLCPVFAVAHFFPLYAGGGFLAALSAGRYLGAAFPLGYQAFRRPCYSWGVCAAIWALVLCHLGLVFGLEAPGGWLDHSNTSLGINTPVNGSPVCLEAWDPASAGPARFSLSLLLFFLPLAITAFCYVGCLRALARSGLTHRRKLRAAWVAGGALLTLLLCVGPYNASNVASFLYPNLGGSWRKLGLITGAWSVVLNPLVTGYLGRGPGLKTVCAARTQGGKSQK
Procedure, shortened: as §1

[11] = test system: Sprague-Dawley rats; experiment: Oral glucose tolerance test in Sprague-Dawley rats; assay type: in vivo, rat
Procedure, shortened: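 Male Sprague-Dawley rats, 7–8 weeks old, were fasted overnight and grouped by body weight (n = 10). Vehicle or test compound was given orally 60 min before oral glucose 1 g kg−1. Blood was sampled pre-dose, at −5 min, and at 5, 15, 30, 60 and 120 min. Plasma glucose was measured enzymatically and insulin by ultrasensitive rat insulin ELISA. AUCs covered −5 to 120 min (glucose) and −5 to 60 min (insulin). Dunnett's test; means + SEM.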

[12] = Pharmacokinetic study in rats; assay type: in vivo, male Sprague-Dawley rats; conditions: rat
Procedure, shortened: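 Male Sprague-Dawley rats, 7 weeks old, received 3 mg kg−1 intravenously in N,N-dimethylacetamide/PEG400/water (4/4/2). After overnight fasting, others received 0.3, 1, 3 or 10 mg kg−1 orally as a suspension in 1% Tween 80 with 0.5% carboxymethyl cellulose. Plasma levels were analysed by noncompartmental analysis, with bioavailability from AUC. n = 3 per group; mean (SD).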

[13] = target: GPR40/FFAR1 (Mus musculus, UniProt Q76JU9); assay type: cell-based
GPR40/FFAR1, sequence (Q76JU9 whole entry): as the sequence (Q76JU9 whole entry) above
Procedure, shortened: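 CHO-DXB11 cells stably expressing mouse GPR40/FFAR1 were assayed for intracellular Ca2+ increases (FLIPR calcium dye, fluorescence imaging plate reader) in the presence of 10% FBS and 0.5% BSA. Triplicate determinations; means + SD.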

[14] = target: T3, PPAR gamma (Homo sapiens, UniProt P37231); experiment: Nuclear receptor reporter activation assay; assay type: cell-based
T3 sequence (P37231 1-505): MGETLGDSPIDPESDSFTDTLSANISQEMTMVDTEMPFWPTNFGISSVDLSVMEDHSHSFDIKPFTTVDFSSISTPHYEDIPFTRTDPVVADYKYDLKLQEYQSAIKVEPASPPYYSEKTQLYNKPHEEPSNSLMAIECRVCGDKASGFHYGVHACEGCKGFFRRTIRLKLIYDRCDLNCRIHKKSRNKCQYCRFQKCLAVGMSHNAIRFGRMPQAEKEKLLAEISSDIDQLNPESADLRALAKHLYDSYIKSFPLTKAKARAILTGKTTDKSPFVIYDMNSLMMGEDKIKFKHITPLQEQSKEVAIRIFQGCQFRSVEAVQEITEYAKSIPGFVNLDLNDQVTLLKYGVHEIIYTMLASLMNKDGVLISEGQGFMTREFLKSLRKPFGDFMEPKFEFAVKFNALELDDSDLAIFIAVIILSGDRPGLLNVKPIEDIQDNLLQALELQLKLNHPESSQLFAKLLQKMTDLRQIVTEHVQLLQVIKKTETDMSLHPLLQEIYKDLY

[15] = test system: healthy volunteers and T2DM patients; conditions: cited from earlier work
[16] = ref Tsujihata et al. 2011; Ito et al. 2013; cited from earlier work
[17] = 1 mg·kg^−1 p.o., 15 min after glucose challenge
[18] = p.o. 60 min before glucose 1 g kg^−1, vs vehicle
[19] = male, Sprague-Dawley, plasma, iv, 3 mg/kg
[20] = male, Sprague-Dawley, plasma, po, 0.3 mg/kg
[21] = male, Sprague-Dawley, plasma, po, 1 mg/kg
[22] = male, Sprague-Dawley, plasma, po, 3 mg/kg
[23] = male, Sprague-Dawley, plasma, po, 10 mg/kg

SMILES: Cc1cc(OCCCS(C)(=O)=O)cc(C)c1-c1cccc(COc2ccc(-c3cc(O)n[s+]3[O-])cc2)c1 [MR1704, (R)‐5‐[4‐[3‐[2,6‐Dimethyl‐4‐[3‐(methylsulphonyl)propoxy]‐phenyl]benzyloxy]phenyl]‐isothiazol‐3‐ol 1‐oxide]
- hGPR119 activation (at 3 nmol·L^−1) ([1]; at 3 nmol·L^−1 as printed): 1%
- agonistic activity in GPR119-expressing cells ([1]; at 3 μmol·L^−1): did not show any agonistic activities
- hGPR120 activation (at 3 nmol·L^−1) ([2]; at 3 nmol·L^−1 as printed): 4%
- agonistic activity in GPR120/FFAR4-expressing cells ([2]; at 3 μmol·L^−1): did not show any agonistic activities
- EC50 [3]: 25 ± 4 nM
- EC50 [4]: 27 ± 3 nM
- insulin secretion in low glucose ([5]; MR1704 3 μmol·L^−1, 2 mmol·L^−1 glucose): but not low glucose conditions
- insulin secretion in high glucose ([5]; MR1704 3 μmol·L^−1, 16 mmol·L^−1 glucose): markedly potentiated insulin secretion in high glucose
- glycated hemoglobin (HbA1c) levels, effect in words ([6]; 3 mg·kg^−1 p.o. once daily, after 5 weeks): significantly reduced glycated hemoglobin (HbA1c) levels
- pancreatic insulin content ([6]; after 5-week treatment, vs vehicle): without reducing pancreatic insulin content; also recorded: No significant difference was observed
- nonfasting glucose levels ([6]; at least 1 mg·kg^−1 p.o. once daily, 5 weeks): reduced nonfasting glucose levels
- body weight gain ([6]; once daily p.o., 5 weeks, vs vehicle-treated group): comparable body weight gain
- caspase 3/7 activity ([7]; even at 10 μmol·L^−1 with 0.5% BSA): did not induce caspase 3/7 activity
- fasting plasma glucose levels ([8]; even at 300 mg·kg^−1 p.o., 1 to 12 h after dosing): did not reduce the fasting plasma glucose levels
- AUC of glucose levels during OGTT ([9]; 1 mg·kg^−1 p.o.): significant reduction in the AUC of glucose levels
- plasma insulin secretion during OGTT [9, 17]: significantly enhanced plasma insulin secretion
- plasma glucose excursion during OGTT [9, 18]: reduced plasma glucose excursion
- EC50 [10]: 35 ± 6 nM
- AUC of glucose levels during OGTT ([11]; 1 mg·kg^−1 p.o.): significant reduction in the AUC of glucose levels
- plasma insulin secretion during OGTT [11, 17]: significantly enhanced
- plasma glucose excursion during OGTT [11, 18]: reduced plasma glucose excursion
- AUC(0-inf) [12, 19]: 8960 ng·h/mL
- Vd [12, 19]: 0.584 L/kg
- clearance [12, 19]: 5.62 mL/min/kg
- half-life [12, 19]: 1.92 h
- AUC(0-inf) [12, 20]: 511 ng·h/mL
- Cmax [12, 20]: 102 ng/mL
- Tmax [12, 20]: 0.83 h
- bioavailability [12, 20]: 57%
- half-life [12, 20]: 2.48 h
- AUC(0-inf) [12, 21]: 1450 ng·h/mL
- Cmax [12, 21]: 264 ng/mL
- Tmax [12, 21]: 2.67 h
- bioavailability [12, 21]: 49%
- half-life [12, 21]: 2.1 h
- AUC(0-inf) [12, 22]: 4710 ng·h/mL
- Cmax [12, 22]: 755 ng/mL
- Tmax [12, 22]: 4 h
- bioavailability [12, 22]: 53%
- half-life [12, 22]: 2.13 h
- AUC(0-inf) [12, 23]: 8430 ng·h/mL
- Cmax [12, 23]: 1130 ng/mL
- Tmax [12, 23]: 5.33 h
- bioavailability [12, 23]: 28%
- half-life [12, 23]: 2.08 h
- time at which plasma concentrations reached maximum values ([12]; p.o., all tested doses (0.3-10 mg·kg^−1)): 0.83 to 5.33 h
- EC50 [13]: 210 nM
- PPAR gamma activation (at 3 nmol·L^−1) ([14]; at 3 nmol·L^−1 as printed): 1%
- agonistic activity in PPAR gamma-expressing cells ([14]; at 3 μmol·L^−1): did not show any agonistic activities

SMILES: Cc1cc(OCCCS(C)(=O)=O)cc(C)c1-c1cccc(COc2ccc3c(c2)OC[C@H]3CC(=O)O)c1 [fasiglifam]
- glucose-lowering effect ([15]; T2DM patients, ref Burant et al. 2012, Kaku et al. 2013): glucose‐lowering effect
- hepatotoxicity (liver enzyme levels) ([15]; clinical, ref Kaku et al. 2015): increased liver enzyme levels
- clinical parameters of glucose homeostasis ([15]; healthy human adults, ref Leifke et al. 2012): did not affect clinical parameters of glucose homeostasis
- safety and tolerability ([15]; healthy volunteers, ref Naik et al. 2012): safe and well tolerated
- pancreatic toxicity [16]: does not cause pancreatic toxicity

SMILES: CCCCCCCCCCCCCCCC(=O)O [palmitic acid, reference compound]
- caspase 3/7 activity ([7]; 300 μmol·L^−1 with 0.5% BSA): induced caspase 3/7 activity
- EC50 [13]: 29000 nM

SMILES: [Cl-].[K+] [KCl, reference compound]
- insulin secretion in low glucose ([5]; KCl positive control, 2 mmol·L^−1 glucose): significantly potentiated insulin secretion
- insulin secretion in high glucose ([5]; KCl positive control, 16 mmol·L^−1 glucose): significantly potentiated insulin secretion

SMILES: COc1ccc(Cl)cc1C(=O)NCCc1ccc(S(=O)(=O)NC(=O)NC2CCCCC2)cc1 [glibenclamide, reference compound]
- fasting plasma glucose levels ([8]; glibenclamide 10 mg·kg^−1 p.o.): significantly reduced the fasting plasma glucose levels
